Source: ChEMBL document CHEMBL5260794, “Synthesis and biological evaluation of a new class of benzothiazines as neuroprotective agents” (Eur J Med Chem, 2017)
Calls of active or inactive are those of the source. No cut-off for these calls is given here.

Columns and labels:
Rattus norvegicus [1] = organism: Rattus norvegicus; test: Neuroprotective activity against oxygen glucose deprivation/reperfusion-induced Wistar rat cortical brain assessed as concentration required to reduce glutamate release by measuring efficacy window; assay type: functional
Summary of the method: (§1)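 Male Wistar rat cortical slices (400 μm) in oxygenated ACSF, pH 7.4, 1 h at room temperature, then 30 min at 37 °C. OGD for 30 min in glucose-free ACSF with 11 mM sucrose under 95% N₂/5% CO₂. Compound added in the reoxygenation buffer. Glutamate and LDH release measured. Mean ± SEM of at least four experiments, ANOVA with Dunnett test.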

Rattus norvegicus [2] = organism: Rattus norvegicus; test: Neuroprotective activity against oxygen glucose deprivation/reperfusion-induced Wistar rat cortical brain assessed as concentration required to reduce LDH release by measuring efficacy window; assay type: functional; summary of the method: as §1
Rattus norvegicus [3] = organism: Rattus norvegicus; test: Neuroprotective activity against oxygen glucose deprivation/reperfusion-induced Wistar rat cortical brain assessed as reduction in glutamate release relative to control; assay type: functional; design: concentration or dose not given beside the values; summary of the method: as §1
Rattus norvegicus [4] = organism: Rattus norvegicus; test: Neuroprotective activity against oxygen glucose deprivation/reperfusion-induced Wistar rat cortical brain assessed as reduction in LDH release relative to control; assay type: functional; design: concentration or dose not given beside the values; summary of the method: as §1
SH-SY5Y [5] = test: Neuroprotective activity against glutamate-induced toxicity in human SH-SY5Y cells assessed as reduction in cell rounding at 10 uM pretreated for 1 hr followed by glutamate challenge measured after 24 hrs by phase-contrast light microscopic analysis; assay type: functional, cell-based; conditions: time 25.0 hrs
Summary of the method: (§2)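 SH-SY5Y cells attached 24 h, then pretreated 1 h with compound (0.1-10 μM) before glutamate 50 mM for 24 h. Viability by MTT. Morphology under phase-contrast microscope, scored by the USP 28 grade scale (0-4). Mean ± SEM of 4 independent experiments run in triplicate or quadruplicate, ANOVA with Dunnett test.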

SH-SY5Y [6] = test: Neuroprotective activity against glutamate-induced toxicity in human SH-SY5Y cells assessed as reduction in cell detachment at 10 uM pretreated for 1 hr followed by glutamate challenge measured after 24 hrs by phase-contrast light microscopic analysis; assay type: functional, cell-based; conditions: time 25.0 hrs; summary of the method: as §2
SH-SY5Y [7] = test: Neuroprotective activity against glutamate-induced toxicity in human SH-SY5Y cells assessed as reduction in grade 2 to 3 toxicity at 10 uM pretreated for 1 hr followed by glutamate challenge measured after 24 hrs by phase-contrast light microscopic analysis; assay type: functional, cell-based; conditions: time 25.0 hrs; summary of the method: as §2
[8] = Cytotoxicity against human SH-SY5Y cells assessed as cell viability at 10 uM measured after 24 hrs by MTT assay; assay type: toxicity, cell-based
Summary of the method: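 SH-SY5Y cells (RPMI 1640, 10% FBS, 37 °C, 5% CO₂, exponential growth) seeded 8 x 10⁴ cells/mL and left to attach 24 h, then exposed to compound alone for 24 h. MTT viability read. Morphology graded 0-4 on the USP 28 scale under phase contrast. Compound diluted from DMSO stock in PBS, final DMSO <0.01%.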

SH-SY5Y [9] = test: Neuroprotective activity against glutamate-induced toxicity in human SH-SY5Y cells assessed as reduction in ROS production at 10 uM measured after 24 hrs by DCFH-DA staining based assay relative to control; assay type: functional; design: scale not given: the % may be the effect or the level left
Summary of the method: (§3)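 SH-SY5Y cells loaded with DCFH-DA (5 μM, 30 min) and washed before treatment. Pretreated 1 h with compound (0.1-10 μM), then glutamate 50 mM. Fluorescence (ex 485/em 535 nm) read at 1 h or 24 h and expressed as % inhibition of glutamate-induced ROS. 4 independent experiments.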

SH-SY5Y [10] = test: Neuroprotective activity against 6-OHDA-induced toxicity in human SH-SY5Y cells assessed as increase in cell viability at 10 uM pretreated for 1 hr followed by 6-OHDA challenge measured after 2 hrs by MTT assay; assay type: functional, cell-based; conditions: time 3.0 hrs
Summary of the method: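 SH-SY5Y cells attached 24 h, then pretreated 1 h with compound (0.1-10 μM) and challenged with 6-OHDA 55 μM for 2 h. 6-OHDA made fresh in nitrogen-gassed 5 μM ascorbic acid, and controls received medium with ascorbic acid. Viability by MTT. Mean ± SEM of 4 independent experiments run in triplicate or quadruplicate, ANOVA with Dunnett test.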

SH-SY5Y [11] = test: Neuroprotective activity against 6-OHDA-induced toxicity in human SH-SY5Y cells assessed as reduction in condensed and fragmented nuclei at 10 uM pretreated for 1 hr followed by 6-OHDA challenge measured after 2 hrs by DAPI staining based assay relative to control; assay type: functional; design: scale not given: the % may be the effect or the level left; conditions: time 3 hrs
Summary of the method: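 DAPI staining of SH-SY5Y cells pretreated 1 h with compound at 10 μM, then given 6-OHDA 55 μM for 2 h. Condensed or fragmented nuclei scored as apoptotic. Mean ± SEM of 4 independent experiments.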

SH-SY5Y [12] = test: Neuroprotective activity against 6-OHDA-induced toxicity in human SH-SY5Y cells assessed as reduction in ROS production by DCFH-DA staining based assay; assay type: functional, cell-based; conditions: dose 0.1-10 µM
Summary of the method: (§4)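 SH-SY5Y cells loaded with DCFH-DA (5 μM, 30 min) and washed. Pretreated 1 h with compound (0.1-10 μM), then 6-OHDA 55 μM. Fluorescence (ex 485/em 535 nm) read at 1 h or 24 h and expressed as % inhibition of 6-OHDA-induced ROS. 4 independent experiments.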

SH-SY5Y [13] = test: Neuroprotective activity against 6-OHDA-induced toxicity in human SH-SY5Y cells assessed as cell viability at 0.1 uM pretreated for 1 hr followed by 6-OHDA challenge measured after 2 hrs by MTT assay; assay type: functional, cell-based; conditions: time 3.0 hrs
SH-SY5Y [14] = test: Neuroprotective activity against 6-OHDA-induced toxicity in human SH-SY5Y cells assessed as reduction in condensed and fragmented nuclei at 0.1 uM pretreated for 1 hr followed by 6-OHDA challenge measured after 2 hrs by DAPI staining based assay relative to control; assay type: functional, cell-based; conditions: time 3.0 hrs
Rattus norvegicus [15] = organism: Rattus norvegicus; test: Inhibition of transient voltage-dependent sodium current in Wistar rat brain piriform cortex layer at 50 uM by whole cell patch clamp method relative to control; assay type: functional
SH-SY5Y [16] = test: Neuroprotective activity against glutamate-induced toxicity in human SH-SY5Y cells assessed as reduction in G0/G1 phase cells at 10 uM pretreated for 1 hr followed by glutamate challenge measured after 24 hrs by propidium staining based flow cytometry; assay type: functional, cell-based; conditions: time 25.0 hrs
Summary of the method: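 SH-SY5Y cells (2.5 x 10⁵ cells/mL) pretreated 1 h with compound, then given glutamate 50 mM for 24 h. Cells fixed in 70% ethanol (30 min, 4 °C), held at -20 °C for at least 24 h, stained with propidium iodide. Flow cytometry on at least 1x10⁴ cells, cell-cycle phases and sub-G₀/G₁ fraction quantified. 4 independent experiments.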

Rattus norvegicus [17] = organism: Rattus norvegicus; test: Inhibition of high voltage-activated calcium current in Wistar rat brain piriform cortex assessed as blockade of barium current by whole cell patch clamp method; assay type: functional
Summary of the method: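 Acutely dissociated P15-P22 Wistar rat piriform cortex neurons recorded whole-cell at holding -70 mV. 5 mM Ba²⁺ was the charge carrier, with a Cs methanesulfonate pipette. HVA currents evoked by step or ramp protocols from -60 mV. Compound applied by local perfusion (DMSO 0.02-0.67%). Peak I_Ba amplitude tracked over time, and concentration-response fitted with the sum of two Hill functions.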

SH-SY5Y [18] = test: Neuroprotective activity against 6-OHDA-induced toxicity in human SH-SY5Y cells assessed as reduction in ROS production at 0.1 to 10 uM by DCFH-DA staining based assay; assay type: functional, cell-based; conditions: dose 0.1-10 µM, TDE = time-dependent effect; summary of the method: as §4
SH-SY5Y [19] = test: Neuroprotective activity against glutamate-induced toxicity in human SH-SY5Y cells assessed as reduction in ROS production at 0.1 to 10 uM by DCFH-DA staining based assay; assay type: functional, cell-based; conditions: dose 0.1-10 µM, time 24.0 hrs, TDE = time-dependent effect; summary of the method: as §3

Compound `CCN(CC)/C(C)=N/C1=Nc2ccccc2CS1` has an Efficacy (Rattus norvegicus [1]) of 0.1 µM, an Efficacy (Rattus norvegicus [2]) of 0.1 µM and an Activity (Rattus norvegicus [3]) of 100%. The Activity (Rattus norvegicus [4]) was 72.4%, the Activity (SH-SY5Y [5]) was “Active” and the Activity (SH-SY5Y [6]) was “Active”. For the same compound, the Activity (SH-SY5Y [7]) was “Active”, the viability reduction at 24 h, 10 µM [8] was 10% and the Activity (SH-SY5Y [9]) was 20%. For the same compound, the Activity (SH-SY5Y [10]) was “Active”, the Activity (SH-SY5Y [11]) was over 20% and the Activity (SH-SY5Y [12]) was “Dose-Dependent Effect”. The Activity (SH-SY5Y [13]) was “Active”, the Activity (SH-SY5Y [14]) was “Active” and the inhibition in vivo at 50 µM (Rattus norvegicus [15]) was 51.9%. The Activity (SH-SY5Y [16]) was “Active”, the IC50 (Rattus norvegicus [17]) was 5.4 µM and the Activity (SH-SY5Y [18]) was “Tde”. The Activity (SH-SY5Y [19]) was “Tde”.
With `CCCN(CCC)/C(C)=N/C1=Nc2ccccc2CS1` the Efficacy (Rattus norvegicus [1]) was 0.1 µM, the Efficacy (Rattus norvegicus [2]) was 0.1 µM and the Activity (Rattus norvegicus [3]) was 90.5%. The Activity (Rattus norvegicus [4]) was 58.2%, the Activity (SH-SY5Y [5]) was “Active” and the Activity (SH-SY5Y [6]) was “Active”. For the same compound, the Activity (SH-SY5Y [7]) was “Active”, the viability reduction at 24 h, 10 µM [8] was 10% and the Activity (SH-SY5Y [9]) was 20%. The Activity (SH-SY5Y [10]) was “Active”, the Activity (SH-SY5Y [11]) was over 20% and the Activity (SH-SY5Y [12]) was “Dose-Dependent Effect”. The Activity (SH-SY5Y [13]) was “Active”, the Activity (SH-SY5Y [14]) was “Active” and the inhibition in vivo at 50 µM (Rattus norvegicus [15]) was 15.9%. The Activity (SH-SY5Y [16]) was “Active”, the IC50 (Rattus norvegicus [17]) was 4.4 µM and the Activity (SH-SY5Y [18]) was “Tde”. The Activity (SH-SY5Y [19]) was “Tde”.
